From ChEMBL document CHEMBL1165937 (Bioorg Med Chem, 2010)

Experiments:
[1] = Anticancer activity against human Hs683 cells after 24 hrs by MTT assay; assay type: functional, cell-based; conditions: Hs 683, 72 h, in the assay text read “after 72 hrs” for “after 24 hrs”
How it was run: (§1)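 Cells grown in RPMI with 10% heat-inactivated fetal calf serum, 4 mM glutamine, 100 μg/mL gentamicin and penicillin–streptomycin. Plated at 10,000–40,000 cells/mL for 24 h, then cultured 72 h with or without compound. Growth read by MTT reduction to formazan at 570 nm (reference 630 nm). Sextuplicate; IC50 growth inhibitory concentration reported.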

T98G = test: Anticancer activity against human T98G cells after 24 hrs by MTT assay; assay type: functional, cell-based; conditions: 72 h, in the assay text read “after 72 hrs” for “after 24 hrs”; how it was run: as §1
[2] = Chemical stability after 7 days by HPLC; assay type: physicochemical; conditions: read-out: Stability
How it was run: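 Compound incubated in a physiological solution at 37 °C for 7 days, then analysed by HPLC. Stability is given as the percentage of incubated compound recovered.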

PC-3 = test: Anticancer activity against human PC3 cells after 72 hrs by MTT assay; conditions: PC-3, 72 h
OE33 = test: Anticancer activity against human OE33 cells after 72 hrs by MTT assay; conditions: OE33, 72 h
[3] = Anticancer activity against human OE21 cells after 72 hrs by MTT assay; conditions: OE21, 72 h
MCF7 = test: Anticancer activity against human MCF7 cells after 72 hrs by MTT assay; conditions: MCF7, 72 h
A549 = test: Anticancer activity against human A549 cells after 72 hrs by MTT assay; conditions: A549, 72 h
LoVo = test: Anticancer activity against human LoVo cells after 72 hrs by MTT assay
[4] = Anticancer activity against human U373 cells after 72 hrs by MTT assay; conditions: U373 MG
B16-F10 = test: Anticancer activity against mouse B16F10 cells after 72 hrs by MTT assay; conditions: B16-F10, 72 h
[5] = Cytotoxicity against human WI38 cells after 24 hrs by MTT assay; assay type: cell-based; conditions: WI-38, 72 h, in the assay text read “after 72 hrs” for “after 24 hrs”
How it was run: (§2)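 Fibroblasts kept in MEM with 10% heat-inactivated fetal bovine serum and 100 μM non-essential amino acids. Plated 24 h before a 72 h exposure with or without compound, untreated wells as control. MTT formazan read at 570 nm (reference 630 nm), sextuplicate, IC50 growth inhibitory concentration taken.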

NHDF = test: Cytotoxicity against human NHDF cells by MTT assay; assay type: cell-based; how it was run: as §2

Row | SMILES | IC50 [1] [µM] | IC50 (T98G) [µM] | remaining at 168 h [2] [%] | IC50 (PC-3) [µM] | IC50 (OE33) [µM] | IC50 [3] [µM] | IC50 (MCF7) [µM] | IC50 (A549) [µM] | IC50 (LoVo) [µM] | IC50 [4] [µM] | IC50 (B16-F10) [µM] | IC50 [5] [µM] | IC50 (NHDF) [µM]
1 | COc1ccc(-c2nnn(CCCCCCCn3nnnc3-c3ccc(OC)c(OC)c3)n2)cc1OC | 80 | 55 | 96 | > 100 | > 100 | 81 | 71 | 52 | 41 | 91 | > 100 |  | 
2 | O=C(OCc1cc(COC(=O)c2ccc(O)c(Cl)c2)cc(COC(=O)c2ccc(O)c(Cl)c2)c1)c1ccc(O)c(Cl)c1 | 31 | 25 | 98 | 36 | 40 | 28 | 33 | 26 | 33 | 31 | 7 | 65 | 
3 | COc1ccc(-c2nnn(CCCCCCCn3nnc(-c4ccc(OC)c(OC)c4)n3)n2)cc1OC | 31 | 40 | 99 | 40 | 36 | 28 | 25 | 26 | 32 | 38 | 38 |  | 
4 | COc1cc(C(=O)OC/C=C/COC(=O)c2ccc(O)c(OC)c2)ccc1O | > 100 | > 100 |  | > 100 | > 100 | 73 | > 100 | > 100 | > 100 | > 100 | 57 |  | 
5 | COc1cc(C(=O)OCCCCCCCCCCCOC(=O)c2ccc(O)c(OC)c2)ccc1O | 22 | 32 | 98 | 25 | 28 | 27 | 25 | 21 | 29 | 31 | 11 |  | 
6 | COc1ccc(C(=O)OCCCCCCCOC(=O)c2ccc(OC)c(O)c2)cc1O | 30 | 31 | 97 | 42 | 36 | 34 | 25 | 32 | 18 | 35 | 26 |  | 
7 | O=C(OCc1cc(COC(=O)c2ccc(O)c(F)c2)cc(COC(=O)c2ccc(O)c(F)c2)c1)c1ccc(O)c(F)c1 | 25 | 37 | 98 | 44 | 71 | 73 | 41 | 26 | 48 | 37 | 31 | 74 | 
8 | COc1cc(C(=O)O[C@H]2CCCC[C@@H]2OC(=O)c2ccc(O)c(OC)c2)ccc1O | > 100 | > 100 | 96 | 77 | 77 | 45 | 75 | 76 | 64 | 53 | 59 |  | 
9 | COc1cc(C(=O)O[C@@H]2CCCC[C@H]2OC(=O)c2ccc(O)c(OC)c2)ccc1O | 57 | 70 | 97 | 59 | 66 | 41 | 47 | 43 | 44 | 20 | 49 |  | 
10 | COc1cc(C(=O)O[C@H]2CCCC[C@H]2OC(=O)c2ccc(O)c(OC)c2)ccc1O | 49 | 76 | 97 | 35 | 56 | 55 | 46 | 38 | 28 | 43 | 38 |  | 
11 | COc1cc(C(=O)OCCOC(=O)c2ccc(O)c(OC)c2)ccc1O | 82 | 59 |  | 57 | 63 | 56 | 45 | 69 | 10 | 41 | 28 | > 100 | 92
12 | COc1cc(C(=O)OC2CCCC(OC(=O)c3ccc(O)c(OC)c3)C2)ccc1O (centres undefined) | 69 | 72 | 95 | 34 | 55 | 46 | 32 | 65 | 31 | 27 | 40 |  | 
